Experimental data: ChEMBL document CHEMBL1142198, “Diversity of ampicillin resistance genes and antimicrobial susceptibility patterns in Haemophilus influenzae strains isolated in Korea” (2007)
≈ marks a conversion by molar mass, not a printed value.

Tests used:
Assay type in all cases: functional
Haemophilus influenzae [1] = experiment: Antimicrobial activity against Haemophilus influenzae BLPAR strains
In short: (§1)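 Etest MIC determination on Haemophilus test medium agar inoculated evenly with a broth suspension equivalent to a 0.5 McFarland standard. Once dry, strips for 10 antibiotics applied; incubated 35°C, 5% CO2, 20 h. MIC read at complete growth inhibition. ATCC 49766 and ATCC 49247 included as controls in each batch. Korean clinical isolates 2000–2005 classified by nitrocefin disk and PCR.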

Haemophilus influenzae [2] = experiment: Antimicrobial activity against Haemophilus influenzae BLNAS strains; in short: as §1
Haemophilus influenzae [3] = experiment: Antimicrobial activity against Haemophilus influenzae strains that are normal flora; in short: as §1
Haemophilus influenzae [4] = experiment: Antimicrobial activity against Haemophilus influenzae BLPACR strains; in short: as §1
Haemophilus influenzae [5] = experiment: Antimicrobial activity against Haemophilus influenzae BLNAR strains; in short: as §1
Haemophilus influenzae [6] = experiment: Antimicrobial activity against Haemophilus influenzae strains causing clinical infections
In short: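 Etest MICs for 196 clinical-infection isolates collected 2000–2005 at two Seoul tertiary-care hospitals. A 0.5 McFarland broth suspension was spread on Haemophilus test medium agar, strips applied once dry, then incubated 35°C, 5% CO2, 20 h. ATCC 49766 and ATCC 49247 served as controls in each batch.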

| SMILES | MIC50 (Haemophilus influenzae [1]) [mg/L] | MIC90 (Haemophilus influenzae [1]) [mg/L] | MIC50 (Haemophilus influenzae [2]) [mg/L] | MIC90 (Haemophilus influenzae [2]) [mg/L] | MIC50 (Haemophilus influenzae [3]) [mg/L] | MIC90 (Haemophilus influenzae [3]) [mg/L] | MIC50 (Haemophilus influenzae [4]) [mg/L] | MIC90 (Haemophilus influenzae [4]) [mg/L] | MIC50 (Haemophilus influenzae [5]) [mg/L] | MIC90 (Haemophilus influenzae [5]) [mg/L] | MIC50 (Haemophilus influenzae [6]) [mg/L] | MIC90 (Haemophilus influenzae [6]) [mg/L] |
| --- | --- | --- | --- | --- | --- | --- | --- | --- | --- | --- | --- | --- |
| CO/N=C(\C(=O)N[C@@H]1C(=O)N2C(C(=O)O)=C(COC(N)=O)CS[C@H]12)c1ccco1 [CEFUROXIME] | 1 (≈ 2.36 µM) | 256 (≈ 603 µM) | 0.5 (≈ 1.18 µM) | 1 (≈ 2.36 µM) | 0.5 (≈ 1.18 µM) | 256 (≈ 603 µM) | 1 (≈ 2.36 µM) | 256 (≈ 603 µM) | 1 (≈ 2.36 µM) | 8 (≈ 18.9 µM) | 1 (≈ 2.36 µM) | 8 (≈ 18.9 µM) |
| N[C@@H](C(=O)N[C@@H]1C(=O)N2C(C(=O)O)=C(Cl)CS[C@H]12)c1ccccc1 [CEFACLOR ANHYDROUS] | 12 (≈ 32.6 µM) | 256 (≈ 696 µM) | 2 (≈ 5.44 µM) | 6 (≈ 16.3 µM) | 2 (≈ 5.44 µM) | 256 (≈ 696 µM) | 16 (≈ 43.5 µM) | 256 (≈ 696 µM) | 6 (≈ 16.3 µM) | 256 (≈ 696 µM) | 8 (≈ 21.8 µM) | 256 (≈ 696 µM) |
| C=CC1=C(C(=O)O)N2C(=O)[C@@H](NC(=O)/C(=N\OCC(=O)O)c3csc(N)n3)[C@H]2SC1 [CEFIXIME] | 0.047 (≈ 0.104 µM) | 32 (≈ 70.6 µM) | 0.023 (≈ 0.0507 µM) | 0.064 (≈ 0.141 µM) | 0.047 (≈ 0.104 µM) | 32 (≈ 70.6 µM) | 0.064 (≈ 0.141 µM) | 256 (≈ 565 µM) | 0.064 (≈ 0.141 µM) | 32 (≈ 70.6 µM) | 0.047 (≈ 0.104 µM) | 0.75 (≈ 1.65 µM) |
| O=C(N[C@H](CO)[C@H](O)c1ccc([N+](=O)[O-])cc1)C(Cl)Cl [CHLORAMPHENICOL] | 0.75 (≈ 2.32 µM) | 12 (≈ 37.1 µM) | 0.5 (≈ 1.55 µM) | 0.75 (≈ 2.32 µM) | 0.75 (≈ 2.32 µM) | 4 (≈ 12.4 µM) | 0.5 (≈ 1.55 µM) | 8 (≈ 24.8 µM) | 0.5 (≈ 1.55 µM) | 6 (≈ 18.6 µM) | 0.5 (≈ 1.55 µM) | 8 (≈ 24.8 µM) |
| CC[C@H]1OC(=O)[C@H](C)[C@@H](O[C@H]2C[C@@](C)(OC)[C@@H](O)[C@H](C)O2)[C@H](C)[C@@H](O[C@@H]2O[C@H](C)C[C@H](N(C)C)[C@H]2O)[C@](C)(OC)C[C@@H](C)C(=O)[C@H](C)[C@@H](O)[C@]1(C)O [CLARITHROMYCIN] | 16 (≈ 21.4 µM) | 32 (≈ 42.8 µM) | 16 (≈ 21.4 µM) | 24 (≈ 32.1 µM) | 16 (≈ 21.4 µM) | 32 (≈ 42.8 µM) | 16 (≈ 21.4 µM) | 256 (≈ 342 µM) | 12 (≈ 16 µM) | 24 (≈ 32.1 µM) | 16 (≈ 21.4 µM) | 32 (≈ 42.8 µM) |
| C[C@H]1COc2c(N3CCN(C)CC3)c(F)cc3c(=O)c(C(=O)O)cn1c23.C[C@H]1COc2c(N3CCN(C)CC3)c(F)cc3c(=O)c(C(=O)O)cn1c23.O [LEVOFLOXACIN] | 0.016 | 0.032 | 0.016 | 0.032 | 0.023 | 1 | 0.016 | 0.047 | 0.023 | 1 | 0.016 | 0.32 |
| C[C@@H](O)[C@H]1C(=O)N2C(C(=O)O)=C(S[C@@H]3CN[C@H](C(=O)N(C)C)C3)[C@H](C)[C@H]12 [MEROPENEM] | 0.094 (≈ 0.245 µM) | 32 (≈ 83.4 µM) | 0.064 (≈ 0.167 µM) | 0.125 (≈ 0.326 µM) | 0.094 (≈ 0.245 µM) | 32 (≈ 83.4 µM) | 0.19 (≈ 0.495 µM) | 0.38 (≈ 0.991 µM) | 0.125 (≈ 0.326 µM) | 32 (≈ 83.4 µM) | 0.094 (≈ 0.245 µM) | 32 (≈ 83.4 µM) |
| CC1(C)S[C@@H]2[C@H](NC(=O)[C@H](N)c3ccccc3)C(=O)N2[C@H]1C(=O)O [AMPICILLIN] | 256 (≈ 733 µM) | 256 (≈ 733 µM) | 0.25 (≈ 0.715 µM) | 0.38 (≈ 1.09 µM) | 0.38 (≈ 1.09 µM) | 256 (≈ 733 µM) | 256 (≈ 733 µM) | 256 (≈ 733 µM) | 0.75 (≈ 2.15 µM) | 256 (≈ 733 µM) | 24 (≈ 68.7 µM) | 256 (≈ 733 µM) |
